Measurements reported in ChEMBL document CHEMBL1125337, “Synthesis and antibacterial activity of a series of basic amides of teicoplanin and deglucoteicoplanin with polyamines” (J Med Chem, 1992).
Converted amounts (≈) assume the structure as drawn.

Assays:
[1] = Association constant to Ac2-L-Lys-D-Ala-D-Ala determined at pH 9; Value ranges from 5E4-7.5E4
Bacteroides fragilis [2] = experiment: Minimum inhibitory concentration of compound was determined against Bacteroides fragilis L 1236; type: functional
Summary of the method: (§1)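 Microbroth dilution MIC (µg/mL) in Wilkins-Chalgren broth, final inoculum 10^5 cfu/mL, incubated 48 h in an anaerobic chamber.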

Bacteroides fragilis [3] = experiment: Minimum inhibitory concentration of compound was determined against Bacteroides fragilis L 1010; type: functional; summary of the method: as §1
Bacteroides fragilis [4] = experiment: Minimum inhibitory concentration of compound was determined against Bacteroides fragilis L 1011; type: functional; summary of the method: as §1
Escherichia coli [5] = experiment: Efficacy of compound administered intravenously against Escherichia coli L 47 Septicemia in mouse; type: functional; conditions: iv
Summary of the method: (§2)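 Mouse septicemia from intraperitoneal injection of about 10^4 cells of E. coli L 47, about 100 times the 50% lethal dose. Groups of five to eight mice each got a single dose immediately after infection, by the route stated in the line. ED50 in mg/kg was calculated from percent survivors at each dose on day 7 (Spearman-Kärber).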

Escherichia coli [6] = experiment: Efficacy of compound administered subcutaneously against Escherichia coli L 47 Septicemia in mouse; type: functional; conditions: sc; summary of the method: as §2
Enterobacter cloacae [7] = experiment: Minimum inhibitory concentration of compound was determined against Enterobacter cloacae L 1485; type: functional
Summary of the method: (§3)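 MIC (µg/mL) by microbroth dilution in Iso-Sensitest broth; final inoculum 10^4 cfu/mL; 24 h at 37 °C in air.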

Enterobacter cloacae [8] = experiment: Minimum inhibitory concentration of compound was determined against Enterobacter cloacae L 1504; type: functional; summary of the method: as §3
Enterococcus faecalis = experiment: Minimum inhibitory concentration against Enterococcus faecalis ATCC 7080; type: functional
Summary of the method: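 Microbroth dilution MIC (µg/mL), final inoculum 10^4 cfu/mL, incubated 24 h at 37 °C in air.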

Escherichia coli [9] = experiment: Minimum inhibitory concentration of compound was determined against Escherichia coli L 1153; type: functional; summary of the method: as §3
Escherichia coli [10] = experiment: Minimum inhibitory concentration of compound was determined against Escherichia coli L 1347; type: functional; summary of the method: as §3
Escherichia coli [11] = experiment: Minimum inhibitory concentration of compound was determined against Escherichia coli L 1484; type: functional; summary of the method: as §3
Escherichia coli [12] = experiment: Minimum inhibitory concentration of compound was determined against Escherichia coli L 1513; type: functional; summary of the method: as §3
Escherichia coli [13] = experiment: Minimum inhibitory concentration of compound was determined against Escherichia coli L 1536; type: functional; summary of the method: as §3
Escherichia coli [14] = experiment: Minimum inhibitory concentration of compound was determined against Escherichia coli L 1572; type: functional; summary of the method: as §3
Escherichia coli [15] = experiment: Minimum inhibitory concentration against Escherichia coli L 47; type: functional; summary of the method: as §3
Klebsiella pneumoniae [16] = experiment: Minimum inhibitory concentration of compound was determined against Klebsiella pneumoniae L 1481; type: functional; summary of the method: as §3
Klebsiella pneumoniae [17] = experiment: Minimum inhibitory concentration of compound was determined against Klebsiella pneumoniae L 1499; type: functional; summary of the method: as §3
Mus musculus = species: Mus musculus; experiment: Number of mouse survivors to that of treated with compound; 6 out of 8 survived; type: functional
Proteus mirabilis [18] = experiment: Minimum inhibitory concentration of compound was determined against Proteus mirabilis L 1157; type: functional; summary of the method: as §3
Proteus mirabilis [19] = experiment: Minimum inhibitory concentration of compound was determined against Proteus mirabilis L 1356; type: functional; summary of the method: as §3
Proteus vulgaris [20] = experiment: Minimum inhibitory concentration against Proteus vulgaris ATCC 881; type: functional; summary of the method: as §3
Proteus vulgaris [21] = experiment: Minimum inhibitory concentration of compound was determined against Proteus vulgaris L 1539; type: functional; summary of the method: as §3
Pseudomonas aeruginosa [22] = experiment: Minimum inhibitory concentration of compound was determined against Pseudomonas aeruginosa L 1348; type: functional; summary of the method: as §3
Pseudomonas aeruginosa [23] = experiment: Minimum inhibitory concentration against Pseudomonas aeruginosa ATCC 10145; type: functional; summary of the method: as §3
Pseudomonas aeruginosa [24] = experiment: Minimum inhibitory concentration of compound was determined against Pseudomonas aeruginosa L 1138; type: functional; summary of the method: as §3
Pseudomonas aeruginosa [25] = experiment: Minimum inhibitory concentration of compound was determined against Pseudomonas aeruginosa L 1533; type: functional; summary of the method: as §3
Staphylococcus aureus = experiment: Minimum inhibitory concentration against Staphylococcus aureus L 165; type: functional; summary of the method: as §3
Serratia marcescens [26] = experiment: Minimum inhibitory concentration of compound was determined against Serratia marcescens L 1506; type: functional; summary of the method: as §3
Salmonella typhimurium = experiment: Minimum inhibitory concentration of compound was determined against Salmonella Typhimurium L 35; type: functional, Salmonella enterica subsp. enterica serovar Typhimurium; conditions: Salmonella enterica; summary of the method: as §3
Streptococcus pyogenes [27] = experiment: Efficacy of compound administered subcutaneously against Streptococcus pyogenes L 49 Septicemia in mouse; type: functional; conditions: sc
Summary of the method: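 Mice were infected intraperitoneally with about 10^5 Strep. pyogenes L 49 cells, about 100 times the 50% lethal dose. Groups of 5–8 mice were treated once right after challenge, by the route stated in the line. ED50 (mg/kg) was derived from percentage survival at each dose on day 7 (Spearman-Kärber).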

Shigella sonnei = experiment: Minimum inhibitory concentration of compound was determined against Shigella sonnei L 363; type: functional; summary of the method: as §3
Streptococcus pyogenes [28] = experiment: Minimum inhibitory concentration of compound was determined against Streptococcus pyogenes L 49 in mouse; type: functional
Shigella dysenteriae = experiment: Minimum inhibitory concentration of compound was determined against Shigella dysentariae L155; type: functional
[29] = test system: Staphylococcus epidermidis; experiment: Minimum inhibitory concentration against Staphylococcus epidermidis ATCC 12228; type: functional; summary of the method: as §3
Serratia marcescens [30] = experiment: Minimum inhibitory concentration of compound was determined against Serratia marcescens L 1488; type: functional; summary of the method: as §3
Streptococcus pneumoniae = experiment: Minimum inhibitory concentration against Streptococcus pneumoniae L 44; type: functional
Summary of the method: (§4)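 MIC (µg/mL) by microbroth dilution in Todd-Hewitt broth, final inoculum 10^4 cfu/mL, incubated 24 h at 37 °C in air.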

[31] = test system: Staphylococcus haemolyticus; experiment: Minimum inhibitory concentration against Staphylococcus haemolyticus L 602; type: functional; summary of the method: as §3
Streptococcus pyogenes [32] = experiment: Minimum inhibitory concentration against Streptococcus pyogenes L 49; type: functional; summary of the method: as §4
Pseudomonas aeruginosa [33] = experiment: Minimum inhibitory concentration of compound was determined against Pseudomonas aeruginosa L 1498; type: functional; summary of the method: as §3

SMILES: NCCCNCCCNCCCNC(=O)[C@H]1NC(=O)[C@H]2NC(=O)[C@H](NC(=O)[C@@H]3NC(=O)[C@H]4NC(=O)[C@@H](Cc5ccc(c(Cl)c5)Oc5cc3cc(c5O)Oc3ccc(cc3Cl)[C@H]2O)NC(=O)[C@H](N)c2ccc(O)c(c2)Oc2cc(O)cc4c2)c2ccc(O)c(c2)-c2c(O)cc(O)cc21
- Ka [1]: 75000 M⁻¹
- MIC (Bacteroides fragilis [2]): 128 µg/mL (≈ 93.5 µM)
- MIC (Bacteroides fragilis [3]): 16 µg/mL (≈ 11.7 µM)
- MIC (Bacteroides fragilis [4]): 32 µg/mL (≈ 23.4 µM)
- ED50 (Escherichia coli [5]): < 40 mg/kg
- ED50 (Escherichia coli [6]): > 200 mg/kg
- MIC (Enterobacter cloacae [7]): 4 µg/mL (≈ 2.92 µM)
- MIC (Enterobacter cloacae [8]): 8 µg/mL (≈ 5.84 µM)
- MIC (Enterococcus faecalis): 0.25 µg/mL (≈ 0.183 µM)
- MIC (Escherichia coli [9]): 1 µg/mL (≈ 0.73 µM)
- MIC (Escherichia coli [10]): 4 µg/mL (≈ 2.92 µM)
- MIC (Escherichia coli [11]): 2 µg/mL (≈ 1.46 µM)
- MIC (Escherichia coli [12]): 2 µg/mL (≈ 1.46 µM)
- MIC (Escherichia coli [13]): 2 µg/mL (≈ 1.46 µM)
- MIC (Escherichia coli [14]): 2 µg/mL (≈ 1.46 µM)
- MIC (Escherichia coli [15]): 0.5 µg/mL (≈ 0.365 µM)
- MIC (Klebsiella pneumoniae [16]): 4 µg/mL (≈ 2.92 µM)
- MIC (Klebsiella pneumoniae [17]): 8 µg/mL (≈ 5.84 µM)
- Survivors (Mus musculus): 6
- MIC (Proteus mirabilis [18]): 128 µg/mL (≈ 93.5 µM)
- MIC (Proteus mirabilis [19]): 32 µg/mL (≈ 23.4 µM)
- MIC (Proteus vulgaris [20]): 64 µg/mL (≈ 46.7 µM)
- MIC (Proteus vulgaris [21]): 32 µg/mL (≈ 23.4 µM)
- MIC (Pseudomonas aeruginosa [22]): 4 µg/mL (≈ 2.92 µM)
- MIC (Pseudomonas aeruginosa [23]): 2 µg/mL (≈ 1.46 µM)
- MIC (Pseudomonas aeruginosa [24]): 32 µg/mL (≈ 23.4 µM)
- MIC (Pseudomonas aeruginosa [25]): 64 µg/mL (≈ 46.7 µM)
- MIC (Staphylococcus aureus): 0.063 µg/mL (≈ 0.046 µM)
- MIC (Serratia marcescens [26]): 8 µg/mL (≈ 5.84 µM)
- MIC (Salmonella typhimurium): 4 µg/mL (≈ 2.92 µM)
- ED50 (Streptococcus pyogenes [27]): 0.72 mg/kg
- MIC (Shigella sonnei): 2 µg/mL (≈ 1.46 µM)
- MIC (Streptococcus pyogenes [28]): 0.06 µg/mL (≈ 0.0438 µM)
- MIC (Shigella dysenteriae): 1 µg/mL (≈ 0.73 µM)
- MIC [29]: 0.016 µg/mL (≈ 0.0117 µM)
- MIC (Serratia marcescens [30]): 8 µg/mL (≈ 5.84 µM)
- MIC (Streptococcus pneumoniae): 0.125 µg/mL (≈ 0.0913 µM)
- MIC [31]: 0.063 µg/mL (≈ 0.046 µM)
- MIC (Streptococcus pyogenes [32]): 0.063 µg/mL (≈ 0.046 µM)
- MIC (Pseudomonas aeruginosa [33]): 64 µg/mL (≈ 46.7 µM)

SMILES: NCCCNCCNCCCNC(=O)[C@H]1NC(=O)[C@H]2NC(=O)[C@H](NC(=O)[C@@H]3NC(=O)[C@H]4NC(=O)[C@@H](Cc5ccc(c(Cl)c5)Oc5cc3cc(c5O)Oc3ccc(cc3Cl)[C@H]2O)NC(=O)[C@H](N)c2ccc(O)c(c2)Oc2cc(O)cc4c2)c2ccc(O)c(c2)-c2c(O)cc(O)cc21
- Ka [1]: 75000 M⁻¹
- MIC (Enterococcus faecalis): 0.125 µg/mL (≈ 0.0922 µM)
- MIC (Escherichia coli [15]): 2 µg/mL (≈ 1.48 µM)
- MIC (Proteus vulgaris [20]): 64 µg/mL (≈ 47.2 µM)
- MIC (Pseudomonas aeruginosa [23]): 16 µg/mL (≈ 11.8 µM)
- MIC (Staphylococcus aureus): 0.125 µg/mL (≈ 0.0922 µM)
- ED50 (Streptococcus pyogenes [27]): 2.87 mg/kg
- MIC (Streptococcus pyogenes [28]): 0.06 µg/mL (≈ 0.0443 µM)
- MIC [29]: 0.063 µg/mL (≈ 0.0465 µM)
- MIC (Streptococcus pneumoniae): 0.125 µg/mL (≈ 0.0922 µM)
- MIC [31]: 0.125 µg/mL (≈ 0.0922 µM)
- MIC (Streptococcus pyogenes [32]): 0.063 µg/mL (≈ 0.0465 µM)

SMILES: NCCCCNCCCNC(=O)[C@H]1NC(=O)[C@H]2NC(=O)[C@H](NC(=O)[C@@H]3NC(=O)[C@H]4NC(=O)[C@@H](Cc5ccc(c(Cl)c5)Oc5cc3cc(c5O)Oc3ccc(cc3Cl)[C@H]2O)NC(=O)[C@H](N)c2ccc(O)c(c2)Oc2cc(O)cc4c2)c2ccc(O)c(c2)-c2c(O)cc(O)cc21
- Ka [1]: 75000 M⁻¹
- MIC (Enterococcus faecalis): 0.125 µg/mL (≈ 0.0943 µM)
- MIC (Escherichia coli [15]): 2 µg/mL (≈ 1.51 µM)
- MIC (Proteus vulgaris [20]): 32 µg/mL (≈ 24.1 µM)
- MIC (Pseudomonas aeruginosa [23]): 8 µg/mL (≈ 6.03 µM)
- MIC (Staphylococcus aureus): 0.063 µg/mL (≈ 0.0475 µM)
- ED50 (Streptococcus pyogenes [27]): 0.31 mg/kg
- MIC (Streptococcus pyogenes [28]): 0.06 µg/mL (≈ 0.0452 µM)
- MIC [29]: 0.063 µg/mL (≈ 0.0475 µM)
- MIC (Streptococcus pneumoniae): 0.125 µg/mL (≈ 0.0943 µM)
- MIC [31]: 0.063 µg/mL (≈ 0.0475 µM)
- MIC (Streptococcus pyogenes [32]): 0.063 µg/mL (≈ 0.0475 µM)
